The record followed here is ChEMBL document CHEMBL1123257, “Synthesis of sulfur analogues of alkyl lysophospholipid and neoplastic cell growth inhibitory properties” (1986).

The structures appear in SMILES notation.

Common to all, as to format: functional
Assay [1] concerns BG-1 cell line. Put plainly: Compound was evaluated for its effect on colony growth of human ovarian adenocarcinoma cell line BG-1 at 10.0 ug/mL. A digest of the protocol: (§1)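 Single-cell suspensions of BG-1 or BG-3 human ovarian carcinoma cells (derived from primary explants, now kept in continuous culture) were plated in soft agarose clonogenic culture. Cells were exposed continuously to phospholipid analogue over a three-log concentration range, with untreated cultures as controls. After 7 days at 37 °C/7.5% CO2, colonies were scored by inverted microscopy and automated image analysis.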

The test system of assay [2] is BG-1 cell line. The experiment in a line: Compound was evaluated for its effect on colony growth of human ovarian adenocarcinoma cell line BG-1 at 3.0 ug/mL. A digest of the protocol:
as §1

In assay [3] the test system is BG-1 cell line. The experiment in a line: Compound was evaluated for its effect on colony growth of human ovarian adenocarcinoma cell line BG-1 at 30.0 ug/mL. An outline of the steps:
as §1

In assay [4] the test system is BG-3. Put plainly: Compound was evaluated for its effect on colony growth of human ovarian adenocarcinoma cell line BG-3 at 0.0 ug/mL,. A digest of the protocol:
as §1

Assay [5] concerns BG-3. The experiment in a line: Compound was evaluated for its effect on colony growth of human ovarian adenocarcinoma cell line BG-3 at 0.03 ug/mL. An outline of the steps:
as §1

The subject of assay [6] is BG-3. The experiment in a line: Compound was evaluated for its effect on colony growth of human ovarian adenocarcinoma cell line BG-3 at 0.1 ug/mL. A digest of the protocol: as §1
The test system of assay [7] is BG-3. The experiment in a line: Compound was evaluated for its effect on colony growth of human ovarian adenocarcinoma cell line BG-3 at 0.3 ug/mL. An outline of the steps: as §1
Assay [8] concerns BG-3. Put plainly: Compound was evaluated for its effect on colony growth of human ovarian adenocarcinoma cell line BG-3 at 1.0 ug/mL. An outline of the steps: as §1
Assay [9] relates to BG-3. Put plainly: Compound was evaluated for its effect on colony growth of human ovarian adenocarcinoma cell line BG-3 at 10.0 ug/mL. A digest of the protocol:
as §1

The subject of assay [10] is BG-3. Put plainly: Compound was evaluated for its effect on colony growth of human ovarian adenocarcinoma cell line BG-3 at 3.0 ug/mL. An outline of the steps: as §1
The subject of assay [11] is BG-3. Put plainly: Compound was evaluated for its effect on colony growth of human ovarian adenocarcinoma cell line BG-3 at 30.0 ug/mL. An outline of the steps: as §1
Assay [12] has as its system BG-1 cell line. Put plainly: Compound was evaluated for its effect on colony growth of human ovarian adenocarcinoma cell line BG-1 at 0.0 ug/mL. A digest of the protocol: as §1
For assay [13], the system named is BG-1 cell line. Put plainly: Compound was evaluated for its effect on colony growth of human ovarian adenocarcinoma cell line BG-1 at 0.03 ug/mL. A digest of the protocol: as §1
The subject of assay [14] is BG-1 cell line. The experiment in a line: Compound was evaluated for its effect on colony growth of human ovarian adenocarcinoma cell line BG-1 at 0.1 ug/mL. An outline of the steps: as §1
Assay [15] deals with BG-1 cell line. Put plainly: Compound was evaluated for its effect on colony growth of human ovarian adenocarcinoma cell line BG-1 at 0.3 ug/mL. An outline of the steps: as §1
Assay [16] has as its system BG-1 cell line. The experiment in a line: Compound was evaluated for its effect on colony growth of human ovarian adenocarcinoma cell line BG-1 at 1.0 ug/mL. An outline of the steps:
as §1

In the case of `CCCCCCCCCCCCCCCCSCC(COP(=O)([O-])OCC[N+](C)(C)C)OCC` (stereo unspecified), the Control in [1] turned out to be 2%; in [2], 2%; in assay [3], 2%; in assay [4], 100%; in assay [5] it was 56%; in assay [6] it was 54%. In addition, the Control in [7] is reported as 56%; in assay [8], 17%; in assay [9], 3%; in [10] it was 2%; in assay [11], 2%; in [12], 100%. Further, the Control was determined as 65% in assay [13], 64% in [14], 53% in [15] and 8% in assay [16].
